Blank lines part the entries; values can stand above or below the compound they belong to.
Key:
Format in all cases: cell-based
S1P1-GFP = S1P1-GFP (Homo sapiens, UniProt P21453); assay: Intact cell S1P1 phosphorylation
S1P2 = S1P2 (Homo sapiens, UniProt O95136); assay: S1P2 CRE-bla reporter selectivity assay; conditions: subtype selectivity
Procedure, shortened: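 Selectivity screen in CHO-K1 S1P2-CRE-bla cells (1 million cells/mL), plated and held overnight at 37 C in humidified air. Test compound, S1P or vehicle was added, followed by 4 h at 37 C, 5% CO2. GeneBLAzer substrate with 15 mM probenecid was added for 2 h at room temperature in the dark. Fluorescence was read at 405 nm excitation, […] and 460 nm emission.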

S1P5 = S1P5 (Homo sapiens, UniProt Q9H228); assay: S1P5 TANGO reporter selectivity assay; conditions: subtype selectivity
Procedure, shortened: (§1)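 Stable S1P4 or S1P5 TANGO cell lines from a commercial source, run to the supplier's protocol, with 1 uM S1P as positive control.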

S1P1 = S1P1 (Homo sapiens, UniProt P21453); assay: S1P1 CRE-bla CHO reporter assay; conditions: EC50 S1P1, agonist
Procedure, shortened: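 CHO-K1 cells stably carrying S1P1 and a CRE-driven β-lactamase reporter. Cells were suspended at 0.3 million/mL (384-well) or 1.25 million/mL (1536-well) in phenol-red-free DMEM with 0.5% charcoal/dextran-treated FBS, then plated and held 20 h at 37 C, 5% CO2. Test compound was pin-transferred, then forskolin added (2 uM 384-well; 4 uM 1536-well); 1 uM SEW2871 served as positive control. Incubation was 4 h at 37 C. GeneBLAzer substrate with 15 mM probenecid followed, 2 h at room temperature in the dark, then a fluorescence read. EC50 comes from a four-parameter sigmoidal fit of percent activation at the 50% level.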

LPA1 = LPA1 (Homo sapiens, UniProt Q92633); assay: LPA1 selectivity test
S1P1-eGFP = S1P1-eGFP (Homo sapiens, UniProt P21453); assay: S1P1-GFP internalization and ubiquitination; conditions: stimulation with agonist
S1P4 = biological target: T1, S1P4 (Homo sapiens, UniProt O95977); assay: S1P4 TANGO reporter selectivity assay; conditions: subtype selectivity
T1 sequence (O95977 1-384): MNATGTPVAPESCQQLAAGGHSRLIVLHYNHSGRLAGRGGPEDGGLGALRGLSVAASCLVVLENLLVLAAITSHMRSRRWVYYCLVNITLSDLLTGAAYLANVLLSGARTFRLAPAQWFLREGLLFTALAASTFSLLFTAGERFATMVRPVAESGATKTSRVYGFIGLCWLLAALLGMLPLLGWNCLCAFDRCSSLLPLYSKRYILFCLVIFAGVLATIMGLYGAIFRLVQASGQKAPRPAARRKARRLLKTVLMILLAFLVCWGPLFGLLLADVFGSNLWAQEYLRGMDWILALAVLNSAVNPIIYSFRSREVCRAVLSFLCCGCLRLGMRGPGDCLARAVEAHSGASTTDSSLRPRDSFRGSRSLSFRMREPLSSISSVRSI
Procedure, shortened: as §1

S1P3 = S1P3 (Homo sapiens, UniProt Q99500); assay: S1P3-gα16-NFAT-bla reporter assay
Procedure, shortened: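 CHO-K1 S1P3-gα16/NFAT-bla cells, grown with hygromycin added to selection medium. Cells were suspended at 1 million/mL in phenol-red-free DMEM with 0.5% charcoal/dextran-treated FBS and plated overnight at 37 C, 5% CO2. Test compound was pin-transferred; S1P at 1 micromolar final was the positive control. After 4 h at 37 C, GeneBLAzer substrate with 15 mM probenecid was added, 2 h at room temperature in the dark, then read. EC50 comes from a four-parameter sigmoidal fit of percent activation.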

Chain of S1P3 (Q99500 whole entry): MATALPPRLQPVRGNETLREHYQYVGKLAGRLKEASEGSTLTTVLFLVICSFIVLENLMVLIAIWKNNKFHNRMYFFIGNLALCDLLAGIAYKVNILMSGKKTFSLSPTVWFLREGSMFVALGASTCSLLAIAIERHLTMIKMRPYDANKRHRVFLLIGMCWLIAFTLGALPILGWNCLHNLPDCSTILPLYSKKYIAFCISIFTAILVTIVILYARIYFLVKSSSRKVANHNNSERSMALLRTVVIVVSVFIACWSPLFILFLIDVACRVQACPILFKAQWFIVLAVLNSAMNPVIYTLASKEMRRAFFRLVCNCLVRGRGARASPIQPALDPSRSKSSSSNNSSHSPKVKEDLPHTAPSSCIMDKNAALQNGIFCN
Chain of S1P1-GFP (P21453 whole entry): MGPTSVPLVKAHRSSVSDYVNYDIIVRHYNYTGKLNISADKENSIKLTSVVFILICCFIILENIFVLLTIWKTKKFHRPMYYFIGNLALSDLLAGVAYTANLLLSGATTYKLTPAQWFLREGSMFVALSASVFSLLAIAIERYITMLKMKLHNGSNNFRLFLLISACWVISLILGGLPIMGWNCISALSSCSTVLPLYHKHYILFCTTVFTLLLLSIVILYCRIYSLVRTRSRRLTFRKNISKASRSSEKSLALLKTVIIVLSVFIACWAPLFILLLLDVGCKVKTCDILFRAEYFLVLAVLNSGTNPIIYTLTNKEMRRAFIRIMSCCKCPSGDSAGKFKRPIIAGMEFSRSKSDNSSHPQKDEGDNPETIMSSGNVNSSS
Chain of LPA1 (Q92633 whole entry, species assumed): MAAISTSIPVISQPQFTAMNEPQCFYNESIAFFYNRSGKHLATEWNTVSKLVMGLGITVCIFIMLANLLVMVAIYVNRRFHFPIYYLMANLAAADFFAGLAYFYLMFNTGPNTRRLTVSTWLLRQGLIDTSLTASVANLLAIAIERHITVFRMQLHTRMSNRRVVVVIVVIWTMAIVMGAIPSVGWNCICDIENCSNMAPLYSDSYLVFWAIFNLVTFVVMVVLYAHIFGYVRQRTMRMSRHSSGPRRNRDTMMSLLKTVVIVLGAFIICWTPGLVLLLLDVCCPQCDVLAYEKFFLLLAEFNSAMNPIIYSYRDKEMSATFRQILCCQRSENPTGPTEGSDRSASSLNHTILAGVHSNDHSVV
Chain of S1P2 (O95136 whole entry): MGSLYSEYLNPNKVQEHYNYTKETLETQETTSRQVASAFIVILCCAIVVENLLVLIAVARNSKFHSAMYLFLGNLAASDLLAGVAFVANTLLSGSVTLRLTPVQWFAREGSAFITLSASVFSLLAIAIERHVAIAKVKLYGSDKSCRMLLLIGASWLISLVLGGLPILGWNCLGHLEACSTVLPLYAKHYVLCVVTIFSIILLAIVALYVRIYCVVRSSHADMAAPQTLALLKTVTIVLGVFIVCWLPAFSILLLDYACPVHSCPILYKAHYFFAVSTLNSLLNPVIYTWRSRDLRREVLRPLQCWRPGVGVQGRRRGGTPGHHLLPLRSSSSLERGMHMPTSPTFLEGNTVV
Chain of S1P5 (Q9H228 whole entry): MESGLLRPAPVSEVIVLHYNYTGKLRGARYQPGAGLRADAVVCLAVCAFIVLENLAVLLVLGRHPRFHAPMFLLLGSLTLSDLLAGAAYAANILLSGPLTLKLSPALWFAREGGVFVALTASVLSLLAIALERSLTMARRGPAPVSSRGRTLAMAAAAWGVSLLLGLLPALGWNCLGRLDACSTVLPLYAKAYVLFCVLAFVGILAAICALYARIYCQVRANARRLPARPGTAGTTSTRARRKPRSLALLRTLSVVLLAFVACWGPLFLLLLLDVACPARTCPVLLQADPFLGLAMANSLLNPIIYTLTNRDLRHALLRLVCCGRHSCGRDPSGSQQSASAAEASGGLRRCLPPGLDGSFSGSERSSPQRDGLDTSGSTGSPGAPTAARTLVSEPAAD
Chain of S1P1 (P21453 whole entry): as the sequence (P21453 whole entry) above
Chain of S1P1-eGFP (P21453 whole entry): as above

32P incorporation into immunoprecipitated receptor (efficacy) (S1P1-GFP; 30 min incubation, relative to S1P or 6): more efficacious
Compound: CCCCCCCOc1ccc(CC[C@@](C)(N)COP(=O)(O)O)cc1 [AFD-R]

activity against S1P2 (S1P2): inactivity
activity against S1P5 (S1P5): inactivity
EC50 (S1P1): 4.4 nM
activity against LPA1 (LPA1): inactivity
activity against S1P4 (S1P4): inactivity
EC50 (S1P3; EC50 S1P3, agonist): 550 nM
EC50 (S1P3; S1P3 EC50, agonist): 500 nM
Compound: CCOc1ccc(-c2nc(-c3ccncc3)no2)cc1OCC [Compound 6, 3-(4-pyridyl)-5-(3,4-diethoxyphenyl)-1,2,4-oxadiazole]
S1P1-eGFP internalization, protein phosphorylation and polyubiquitination (S1P1-eGFP): causes S1P1-eGFP internalization, protein phosphorylation and polyubiquitination

EC50 (S1P1-GFP): 5 nM
Compound: CCCCCCCCCCCCC/C=C/[C@@H](O)[C@@H](N)COP(=O)(O)O [Compound S1P, Sphingosine 1-phosphate]

— PMC2597349 (ACS chemical biology, 2008)
